CHRM4 antagonist: human M4 muscarinic receptor antagonists, primary screen, CHO cells, Fluo-8 calcium fluorescence; Muscarinic acetylcholine receptor M4 (Homo sapiens), P08173; CHO-hM4 cells, ACh EC80; inhibition, % at 3 µM; 360,000 compounds, 0.73% hits; AID 624125, 2012;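 active = inhibition above its plate's cutoff, the mean inhibition of sample wells plus 3 SD, cut at about 27% in these data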
M4 ag: human M4 muscarinic receptor agonists, primary screen, CHO-K1 cells, Fluo-8 calcium fluorescence. Muscarinic acetylcholine receptor M4 (Homo sapiens), P08173. CHO-K1 hM4/Gqi5; vehicle 0%, full acetylcholine response 100%. activation, % at 3 µM. 360,000 compounds, 0.14% hits. AID 624127, 2012;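 active = activation above the run mean over all test wells plus 3 SD, cut at about 32% in these data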;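 also: peak over basal fluorescence ratio per well then scaled between controls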
CHRM4 PAM: human M4 muscarinic receptor positive allosteric modulators, primary screen, CHO-K1 cells, Fluo-8 calcium fluorescence | Muscarinic acetylcholine receptor M4 (Homo sapiens), P08173 | CHO-K1 hM4/Gqi5, ACh EC20; 0% = ACh EC20, 100% = maximal ACh | activation, % at 3 µM | 360,000 compounds, 0.4% hits | AID 624126, 2012;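 active = activation above its plate's cutoff, the mean activation of sample wells plus 3 SD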
M5 PAM: human M5 muscarinic receptor positive allosteric modulators, primary screen, CHO-K1 cells, Fluo-8 calcium fluorescence; 360,000 compounds, 0.3% hits; Muscarinic acetylcholine receptor M5 (Homo sapiens), P08912; AID 624038, 2012; activation, % at 3 µM; CHO-K1 hM5, ACh EC20 PAM; 0% = ACh EC20, 100% = ACh EC100;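 active = activation above the run cutoff, the mean activation of all test compounds plus 3 SD, cut at about 18% in these data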
Target sequence (P08912 whole entry, looked up): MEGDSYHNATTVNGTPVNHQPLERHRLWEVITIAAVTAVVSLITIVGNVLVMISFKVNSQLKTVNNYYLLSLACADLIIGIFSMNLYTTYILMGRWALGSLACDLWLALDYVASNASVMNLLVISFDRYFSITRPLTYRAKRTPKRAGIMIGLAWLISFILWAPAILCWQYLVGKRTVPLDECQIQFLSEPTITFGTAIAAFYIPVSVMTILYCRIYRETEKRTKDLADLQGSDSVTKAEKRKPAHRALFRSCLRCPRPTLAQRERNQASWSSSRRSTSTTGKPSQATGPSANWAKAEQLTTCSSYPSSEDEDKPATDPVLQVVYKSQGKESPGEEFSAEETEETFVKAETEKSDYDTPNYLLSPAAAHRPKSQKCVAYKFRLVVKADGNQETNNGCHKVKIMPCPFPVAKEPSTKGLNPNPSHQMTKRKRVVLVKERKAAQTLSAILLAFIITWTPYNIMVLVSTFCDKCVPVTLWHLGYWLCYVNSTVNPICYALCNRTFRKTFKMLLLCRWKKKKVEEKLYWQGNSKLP
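Probe or stimulus: acetylcholine, EC20 level; Assay system: human M5 receptor in CHO-K1 cells; Schedule: compound preincubation 140 s before EC20 acetylcholine addition; Technique: intracellular calcium via Fluo-8 fluorescence; Dosing: single-point, 3 µM nominal; Read-out basis: percent activation from peak-over-basal fluorescence ratio, scaled EC20-to-EC100 acetylcholine; Repeats: one well per compound, no replicates.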
M5 ag: human M5 muscarinic receptor agonists, primary screen, CHO-K1 cells, Fluo-8 calcium fluorescence. AID 624037, 2012. activation, % at 3 µM. 360,000 compounds, 0.19% hits. CHO-K1 hM5 cells; 0% DMSO wells, 100% maximal acetylcholine response;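 active = activation above the run's mean over test compounds plus 3 SD, cut at about 23% in these data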;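 also: signal is peak over basal fluorescence ratio across the kinetic read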
CHRM5 antagonist: human M5 muscarinic receptor antagonists, primary screen, CHO cells, Fluo-8 calcium fluorescence | Muscarinic acetylcholine receptor M5 (Homo sapiens), P08912 | CHO-hM5 cells, ACh EC80 | inhibition, % at 3 µM | 360,000 compounds, 0.59% hits | AID 624040, 2012;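 active = inhibition above a per-plate cutoff, the mean of that plate's test compounds plus 3 SD, cut at about 27% in these data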
Numbers stand for hits; - = inactive. The list is not random: actives were taken first. Their share in the collection is about 1.8%.

SMILES	CHRM4 antagonist	M4 ag	CHRM4 PAM	M5 PAM	M5 ag	CHRM5 antagonist
O=C(Nc1nnc([C@@H]2O[C@H](CO)[C@@H](O)[C@H]2O)s1)Nc1ccccc1C(F)(F)F	-	-	-	-	-	-
Cc1ccc(NC(=O)COC(=O)Cn2cnc3c2c(=O)n(C)c(=O)n3C)cc1	-	-	-	-	-	-
CCCCCCCCOc1ccc(C(=O)O)cc1	-	-	22	-	-	-
COc1cc(NC(=S)NCc2cccnc2)cc(OC)c1	-	-	-	-	-	-
CCCc1cc(C(=O)Nc2ccc(OC)cc2[N+](=O)[O-])cs1	-	-	-	-	-	-
CCN(CC)S(=O)(=O)c1ccc(C(=O)NCC(c2cccs2)N2CCOCC2)cc1 (stereo unspecified)	39	-	-	-	-	-
CCCCCCNC(=O)CNC(=S)N(Cc1cccs1)C1CCCCC1	-	-	-	-	-	-
Cc1cc(Br)c(NC(=O)CN2C(=O)NC3(CCOc4ccccc43)C2=O)c(Br)c1 (stereo unspecified)	-	-	-	-	-	-
C=CCNc1ncnc2c1ncn2[C@H]1CN(Cc2ccccc2)C[C@@H](COC(C)=O)O1	-	-	-	-	-	-
O=C1[C@@H](c2ccccc2)CC[C@@H]2C=CC[C@H]3CCN1[C@@H]32	-	-	-	-	-	-
CCS(=O)(=O)N1CCC(NC(=O)C(Cc2cc(OC)ccc2OC)NC(C)=O)CC1 (stereo unspecified)	-	-	-	-	-	-
O=C(NCCc1ccc(Cl)cc1)C1CCCO1 (stereo unspecified)	97.2	-	-	-	-	60.5
Cn1cc(Cl)c(C(=O)OCC(=O)Nc2ccccc2)n1	-	-	-	-	-	47
Cc1cc(C)nc(/N=C(\N)Nc2ccc(OCCC(C)C)cc2)n1	86	105	-	-	64	76
O=C(c1ccc(C#CC2(O)CCCCC2)cc1)N1CCN(C(c2ccccc2)c2ccccc2)CC1	35.2	-	-	-	-	-
O=C(Cc1ccccc1)N1CCc2[nH]nc(-c3ccccc3)c2C1	-	-	18	-	-	-
COc1cccc(N=CNc2cccc(OC)c2)c1	-	-	-	-	-	-
COc1ccc(-c2csc(NC(=O)c3ccccc3S(C)(=O)=O)n2)cc1	-	-	-	-	-	-
COc1ccc(C(=O)NNC(=S)NC(=O)c2ccc(F)cc2)cc1Br	-	93	-	-	68	-
F[B-](F)(F)c1cc2ccccc2s1	-	-	-	-	-	-
CN(c1ccccc1)S(=O)(=O)c1ccc(NC(=O)c2nc(S(C)(=O)=O)ncc2Cl)cc1	78.2	-	-	-	-	31.4
Cc1ccc(S(=O)(=O)N(C)C)cc1NC(=O)C(C)OC(=O)c1ccc2c(=O)n3c(nc2c1)CCC3 (stereo unspecified)	-	-	-	-	-	-
CC(=O)Oc1ccc(C(=O)c2ccccc2)c(OC(C)=O)c1	-	-	-	-	-	-
Cc1ccc(NC(=O)c2nc(S(=O)(=O)Cc3ccccc3)ncc2Cl)cc1	45.8	-	-	-	-	-
O=S(=O)(Nc1nc(SCc2ccc(Cl)cc2)n[nH]1)c1ccc(F)cc1	-	-	-	22	-	-
SMILES	CHRM4 antagonist	M4 ag	CHRM4 PAM	M5 PAM	M5 ag	CHRM5 antagonist
CCCCc1nc(Cl)c(CO)n1Cc1ccc(-c2ccccc2-c2nnn[nH]2)cc1	-	-	-	-	33	-
CC[C@H](C)[C@H]1CNC(=S)N1CC1CCN(CCC23CC4CC(CC(C4)C2)C3)CC1	67	-	-	-	-	-
Cc1ccc(-c2cc(C(=O)Nc3cc(C)ccc3O)no2)cc1	-	-	-	-	-	-
COc1ccccc1NS(=O)(=O)c1ccc2oc(SC(C)C(=O)N3CCNC3=O)nc2c1 (stereo unspecified)	-	32.1	-	-	-	-
Fc1ccc(-c2cc3nc(-c4ccccc4)cc(N4CCN(CCN5CCOCC5)CC4)n3n2)cc1	-	33.3	-	-	-	-
O=C(/C=C/c1ccco1)N(Cc1cccc(Cl)c1)C1CCS(=O)(=O)C1 (stereo unspecified)	-	-	-	-	-	27.3
CC1CCCN1CC#CC(O)(c1ccccc1)c1ccccc1 (stereo unspecified)	97.0	-	-	-	-	99.0
COc1ccc(NC2=C(Cl)C(=O)N(c3ccccc3)C2=O)c(OC)c1	-	-	-	-	-	-
COc1cccc(CNC(=O)CCNC(=O)C2CCN(S(=O)(=O)c3ccccc3)CC2)c1	-	-	-	-	-	-
O=C(c1[nH]c(C(F)(F)F)nc1-c1ccccc1)N1CCN(c2ncc(C(F)(F)F)cc2Cl)CC1	-	37.2	-	-	-	-
Cc1nnc(N2CCOCC2)c2ccccc12	-	-	25	-	-	-
CC[C@H](C)[C@H]1CNC(=S)N1CC1CCN(CC2CCC(C)CC2)CC1 (stereo partly specified)	-	-	-	-	-	-
COc1cccc(NC(=O)C2C3C=CC(O3)C2C(=O)NCc2cccnc2)c1 (stereo unspecified)	-	-	36.5	-	-	-
COc1ccc(C(C)(NC(C)=O)c2nc(-c3cc(F)cc(F)c3)cs2)cc1 (stereo unspecified)	-	-	-	-	-	-
Cc1ccc(OS(=O)(=O)c2c(C)nn(C)c2Cl)c(C)c1	43.3	-	-	-	-	30.5
CCC(=O)Nc1cc(OC)c(NC(=S)Nc2ccccc2CC)cc1OC	-	-	-	-	-	-
Cc1cccn2c(=O)c(/C=C(\C#N)C(=O)NCc3ccco3)c(N3CCCC(C)C3)nc12 (stereo unspecified)	-	-	-	-	-	-
Cc1ccc(C(=O)N[C@H](C(=O)Nc2cccc(S(=O)(=O)N3CCOCC3)c2)C(C)C)cc1	-	-	-	-	-	-
CCOC(=O)Cn1c2c(c(=N)c3ccccc31)CCC2	-	-	-	19	-	-
COC(=O)c1ccccc1N=C(SC)N(C)C	-	-	-	-	-	-
O=C(NN1CCN(Cc2ccccc2Cl)CC1)c1ccc(Br)cc1	-	-	-	-	-	-
